Results published in PMC2982901 (Cancer chemotherapy and pharmacology, 2010).
Where “and” joins values, the source holds several entries; their conditions need not be identical. Equal values may be shown once. Read-outs that look alike come from different tables or passages of the source. Values belong to the compound of their own block, whether it stands above or below them.

Legend:
[1] = test system: Panc-1 xenografts; conditions: Panc-1 xenograft; for Median T–C: two tumor volume doublings
[2] = test system: Panc-1 cells; experiment: Growth inhibition assay, Panc-1 cells; type: cell-based, human; conditions: for IC50 vs. BACPT: ratio of IC50 to that of BACPT; for IC90 vs. BACPT: ratio of IC90 to that of BACPT
[3] = test system: Panc-1 cells; experiment: Drug interaction assay with gemcitabine in Panc-1 cells; type: cell-based, human; conditions: for Dose reduction index: gemcitabine followed 24 h by BACPT, Panc-1
How it was run: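 Panc-1 cells were grown in DMEM with 10% FBS and seeded at 3,000 cells/well. Gemcitabine was given first, then the test compound 24 h later. Exposure was 3 days, followed by 2 days in drug-free medium. Survival was read by ATP assay, with seven dose levels per curve in triplicate. Interaction was analysed by the Chou combination-index method as a function of fraction affected (fa = 0.5 is the IC50).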

[4] = test system: HT29 xenografts; conditions: HT29 xenograft, i.p. 5/2/5 schedule vs irinotecan i.v. Q4D×3
[5] = test system: SF-295 xenografts; conditions: SF-295 xenograft, i.p. 5/2/5 schedule vs irinotecan i.v. Q4D×3
[6] = test system: NCI-H460 xenografts; conditions: NCI-H460 xenograft, i.p. 5/2/5 schedule vs irinotecan i.v. Q4D×3
[7] = test system: IMR-32 histocultures; experiment: Histoculture assay, IMR-32; type: cell-based, human; conditions: hypoxic (1.5% O2) and acidic (pH 6.8), results not shown
[8] = test system: NGP neuroblastoma cell line; experiment: Growth inhibition assay, NGP neuroblastoma cells; type: cell-based, human
[9] = test system: SK-N-MC neuroblastoma cell line; experiment: Growth inhibition assay, SK-N-MC neuroblastoma cells; type: cell-based, human
[10] = test system: IMR-32 neuroblastoma cell line; experiment: Growth inhibition assay, IMR-32 neuroblastoma cells; type: cell-based, human
[11] = test system: SK-N-BE(2c) neuroblastoma cell line; experiment: Growth inhibition assay, SK-N-BE; type: cell-based, human
[12] = test system: MCF-7 cells; conditions: MCF-7 cells cultured at pH 6.8 vs. 7.4; cited from earlier work
[13] = 60 mg/kg i.v., Q4D×3 schedule, 60 mg/kg
[14] = 8.0 mg/kg i.p., 5/2/5 schedule, 8 mg/kg
[15] = read-out: IC50 (nM) pH 6.8, pH 6.8
[16] = read-out: IC50 (nM) pH 7.4, pH 7.4

IC50 (nM) ([2]; Panc-1 cells): inactive
Compound: C#Cc1cccc(Nc2ncnc3cc(OCCOC)c(OCCOC)cc23)c1 [Erlotinib]

IC50 ([2]; Homo sapiens, PANC-1): 68800 nM
IC90 (nM) ([2]; Panc-1 cells): not achieved
IC50 vs. BACPT ([2]; Panc-1 cells): 16,916
Compound: Nc1ncn([C@@H]2O[C@H](CO)[C@@H](O)[C@H]2O)c(=O)n1 [5-Azacytidine]

IC50 ([2]; Homo sapiens, PANC-1): 23 nM
IC90 ([2]; Homo sapiens, PANC-1): 117 nM
IC50 vs. BACPT ([2]; Panc-1 cells): 6
IC90 vs. BACPT ([2]; Panc-1 cells): 1
Compound: Nc1ccn([C@@H]2O[C@H](CO)[C@@H](O)C2(F)F)c(=O)n1 [Gemcitabine]
Dose reduction index ([3]; Fraction affected 0.2): 1.0
Dose reduction index ([3]; Fraction affected 0.3): 1.6
Dose reduction index ([3]; Fraction affected 0.4): 2.3
Dose reduction index ([3]; Fraction affected 0.5 (IC50)): 3.1
Dose reduction index ([3]; Fraction affected 0.6): 3.9
Dose reduction index ([3]; Fraction affected 0.7): 4.8
Dose reduction index ([3]; Fraction affected 0.8): 5.8

IC50 (nM) ([2]; Panc-1 cells): inactive
Compound: Cn1nnc2c(C(N)=O)ncn2c1=O [Temozolomide]

IC50 ([2]; Homo sapiens, PANC-1): 103 nM
IC90 (nM) ([2]; Panc-1 cells): not achieved
IC50 vs. BACPT ([2]; Panc-1 cells): 25
Compound: CCC1=C[C@@H]2CN(C1)Cc1c([nH]c3ccccc13)[C@@](C(=O)OC)(c1cc3c(cc1OC)N(C)[C@H]1[C@@](O)(C(=O)OC)[C@H](OC(C)=O)[C@]4(CC)C=CCN5CC[C@]31[C@@H]54)C2 [Vinorelbine]

IC50 ([2]; Homo sapiens, PANC-1): 6890 nM
IC90 ([2]; Homo sapiens, PANC-1): 13200 nM
IC50 vs. BACPT ([2]; Panc-1 cells): 1,693
IC90 vs. BACPT ([2]; Panc-1 cells): 154
Compound: Cc1nc(Nc2ncc(C(=O)Nc3c(C)cccc3Cl)s2)cc(N2CCN(CCO)CC2)n1 [Dasatinib]

IC50 ([2]; Homo sapiens, PANC-1): 651 nM
IC90 ([2]; Homo sapiens, PANC-1): 8750 nM
IC50 vs. BACPT ([2]; Panc-1 cells): 160
IC90 vs. BACPT ([2]; Panc-1 cells): 102
Compound: COc1cc([C@@H]2c3cc4c(cc3[C@@H](O[C@@H]3O[C@@H]5CO[C@@H](C)O[C@H]5[C@H](O)[C@H]3O)[C@H]3COC(=O)[C@H]23)OCO4)cc(OC)c1O [Etoposide]

Further lines, the compound ahead of its results:

Compound: CCc1c2c(nc3ccc(OC(=O)N4CCC(N5CCCCC5)CC4)cc13)-c1cc3c(c(=O)n1C2)COC(=O)[C@]3(O)CC [CPT-11, irinotecan]
Maximum body weight loss (%) ([1]; 40 mg/kg i.v., Q4D×3 schedule): 2%
Median survival ([1]; 40 mg/kg i.v., Q4D×3 schedule): 35.0 ± 9.3 days
TFS ([1]; 40 mg/kg i.v., Q4D×3 schedule): 0
Maximum body weight loss (%) ([1]; 60 mg/kg i.v., Q4D×3 schedule): 6%
TFS ([1]; 60 mg/kg i.v., Q4D×3 schedule): 0
Median survival [1, 13]: 31.4 ± 1.5 days
TFS [1, 13]: no tumor-free animals

Compound: Nc1ncn([C@H]2C[C@H](O)[C@@H](CO)O2)c(=O)n1 [Decitabine]
IC50 ([2]; Homo sapiens, PANC-1): 69000 nM
IC90 (nM) ([2]; Panc-1 cells): not achieved
IC50 vs. BACPT ([2]; Panc-1 cells): 16,963

Compound: 7-butyl-10-amino-camptothecin-(20S) β-alanine-lysine [BACPTDP]
Median survival ([1]; 4.5 mg/kg i.p., 5/2/5 schedule): 27.4 ± 2.0 days
TFS ([1]; 4.5 mg/kg i.p., 5/2/5 schedule): 0
Median T–C ([1]; 4.5 mg/kg i.p., 5/2/5 schedule): 10.9 days
Median survival [1, 14]: 67 days and 66.7 ± 7.8 days
TFS (tumor-free animals at 95 days) [1, 14]: 2/6 and 2
Median T–C ([1]; 8.0 mg/kg i.p., 5/2/5 schedule): 60.0 days
antitumor activity relative to irinotecan [4]: comparable to irinotecan
antitumor activity relative to irinotecan [5]: comparable to irinotecan
antitumor activity relative to irinotecan [6]: comparable to irinotecan

Compound: O=c1[nH]cc(F)c(=O)[nH]1 [5-Flurouracil]
IC50 ([2]; Homo sapiens, PANC-1): 9180 nM
IC90 ([2]; Homo sapiens, PANC-1): 97600 nM
IC50 vs. BACPT ([2]; Panc-1 cells): 2,257
IC90 vs. BACPT ([2]; Panc-1 cells): 1,136

Compound: CCc1c2c(nc3ccc(O)cc13)-c1cc3c(c(=O)n1C2)COC(=O)[C@]3(O)CC [SN-38]
IC50 [7]: 10000 nM

Compound: CCCCc1c2c(nc3ccc(N)cc13)-c1cc3c(c(=O)n1C2)COC(=O)C3(O)CC (stereo not drawn) [BACPT, 7-Butyl-10-amino-camptothecin]
Fold increase at acidic pH ([8]; pH 6.8 vs 7.4): 49
IC50 [8, 15]: 26 nM
IC50 [8, 16]: 1290 nM
Fold increase at acidic pH ([9]; pH 6.8 vs 7.4): 8
IC50 [9, 16]: 0.001 nM
Fold increase at acidic pH ([10]; IMR-32, pH 6.8 vs 7.4): 12
IC50 ([10]; read-out: IC50 (nM) pH 6.8, IMR-32, pH 6.8): 127 nM
IC50 ([10]; read-out: IC50 (nM) pH 7.4, IMR-32, pH 7.4): 1390 nM
Fold increase at acidic pH ([11]; pH 6.8 vs 7.4): 5
IC50 [11, 15]: 0.019 nM
IC50 [11, 16]: 0.099 nM
IC50 ([2]; Panc-1 cells): 4 nM
IC90 ([2]; Panc-1 cells): 86 nM
IC50 vs. BACPT ([2]; Panc-1 cells): 1
IC90 vs. BACPT ([2]; Panc-1 cells): 1
IC50 [7]: 200 nM
Dose reduction index ([3]; Fraction affected 0.2): 2.0
Dose reduction index ([3]; Fraction affected 0.3): 5.3
Dose reduction index ([3]; Fraction affected 0.4): 11.0
Dose reduction index ([3]; Fraction affected 0.6): 38.0
Dose reduction index ([3]; Fraction affected 0.7): 69.1
Dose reduction index ([3]; Fraction affected 0.8): 133.8
interaction in combination with gemcitabine (combination index) ([3]; Panc-1, molar ratio 100:1 gemcitabine:BACPT, median effect analysis): additive (CI = 1) to synergistic (CI < 1)
increase in potency at acidic pH [12]: ~15 fold
